Most compounds without a hit are left out; they make up all but 2.4% or so of the library.
Efa HMGR inh – inhibitors of class II HMG-CoA reductase from Enterococcus faecalis | purified E. faecalis HMGR, NADPH absorbance 340 nm kinetic | inhibition, % at 10 µM | actives 0.41% (n = 190,000) | AID 1066;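 active means inhibition above a set limit, the median over all tested compounds plus 3 SD, cut at about 9.5% in these data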;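 further: enzyme runs in reverse so mevalonate oxidation gives rising NADPH absorbance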
bCat nuc transl – beta-catenin nuclear translocation modulation. HeLa beta-catenin nuclear translocation, immunofluorescence imaging. nuclear translocation activity, % at 5 µM. actives 0.3% (n = 190,000). AID 1665;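 active means nuclear translocation activity above 50% at 5 µM, with a well cell count of 50 or more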;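 further: per-cell ratio of nuclear to cytoplasmic median beta-catenin stain intensity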
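Technique: fluorescence imaging of beta-catenin antibody stain plus DAPI / Material: human HeLa cell line / Incubation: compound treatment 24 h, 37°C, 5% CO2 / Read-out basis: % activation of per-cell nuclear versus cytoplasmic median beta-catenin signal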
Tb hexokinase – T. brucei hexokinase 1 inhibition; recombinant TbHK1, G6PDH-coupled NADH A340; inhibition, % at 10 µM; actives 0.11% (n = 220,000); AID 1430;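 active means inhibition of 50% or more in the single-dose primary screen; inactive means inhibition below 50%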
EP2 modulator – EP2 receptor (human) modulation | induction, % at 25 µM | EP2-expressing cells, cAMP HTRF FRET, PGE2 co-stimulation | actives 0.83% (n = 260,000) | P43116;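 active means compounds whose cAMP rise, as percent of the full-agonist control response, exceeds 60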;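 further: rat C6 glioma line stably carrying human EP2 under a CMV promoter; the protocol text gives 20 µM as final concentration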
Target sequence (P43116 whole entry, looked up): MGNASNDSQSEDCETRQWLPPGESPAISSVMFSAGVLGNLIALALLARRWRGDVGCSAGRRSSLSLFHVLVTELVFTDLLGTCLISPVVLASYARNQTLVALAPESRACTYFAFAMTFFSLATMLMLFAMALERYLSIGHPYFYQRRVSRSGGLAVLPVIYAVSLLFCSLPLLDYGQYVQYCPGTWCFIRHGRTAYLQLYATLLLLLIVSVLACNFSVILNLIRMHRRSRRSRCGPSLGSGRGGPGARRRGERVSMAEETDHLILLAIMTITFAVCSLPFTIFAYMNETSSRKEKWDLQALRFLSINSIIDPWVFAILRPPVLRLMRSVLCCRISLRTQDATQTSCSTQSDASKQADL
PGE2 EP2 inh – blocks the human prostaglandin E2 receptor EP2; P43116; C6 glioma cells expressing human EP2, cAMP TR-FRET; cells stimulated with saturating PGE2; AID 1422; inhibition, % at 25 µM; actives 0.52% (n = 260,000);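 active means percent inhibition above 40 after rounding to a whole number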;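 further: rat C6 glioma host cells with rolipram phosphodiesterase inhibitor present; the protocol text gives 20 µM as final concentration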
MT stabilize HCS – stabilizes microtubules in HeLa cells; HeLa tubulin immunostaining HCS, 24 h; share of cells brighter than vehicle mean+2SD; % tubulin-high responders, % at 10 µM; actives 0.83% (n = 200,000); AID 2205;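 active means plate Z-score above 3 for both tubulin-high and condensed-nucleus cell shares, with cell loss under 80%, at 10 µM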;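 further: anti alpha tubulin signal scored within the nucleus-defined area of each cell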
EP2 confirm – human EP2 receptor cAMP induction, negative in counter-screens. C6 glioma EP2 cells, cAMP HTRF induction; plus low (about EC15) PGE2 agonist. calls only at 20 µM (by protocol). shares compounds with EP2 modulator. actives 47% (n = 1,300);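 active means cAMP induction above 50% in the main assay while under 30% in all four parallel counter assays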;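 further: rat C6 glioma cells stably expressing human EP2 receptor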
Hits are given with their value; - = inactive; . = not tested or not shown; + = active, no number.

SMILES | Efa HMGR inh | bCat nuc transl | Tb hexokinase | EP2 modulator | PGE2 EP2 inh | MT stabilize HCS | EP2 confirm
CC(C)C(=O)c1cc2c(cc1NC(=O)c1ccccc1)OCCO2 | - | . | - | 71 | - | - | +
CC1CCN(C(=O)CSc2nnc(-c3ccc(S(=O)(=O)N4CCCC4)cc3)n2C)CC1 | . | . | . | - | - | . | .
O=C1CCCc2ccccc2N1Cc1cccc(Cl)c1 | - | - | - | 72 | - | - | -
OC(CN1CCN(c2ccc(F)cc2)CC1)c1ccc2c(c1)OCCO2 (stereo not given) | . | . | . | - | - | . | .
Cc1cc(=O)oc(C)c1C(=O)OC(C(=O)c1ccccc1)c1ccccc1 (stereo not given) | - | - | - | 67 | - | - | -
C=CCn1c(=S)[nH]c2sccc2c1=O | - | - | - | - | - | - | -
COC(=O)c1ccc(-c2ccco2)n1Cc1ccccc1Cl | - | . | - | 71 | - | - | +
CCOC(=O)Cn1cnc2scc(-c3ccc(OCC)cc3)c2c1=O | . | . | . | - | - | . | .
Clc1ccc(-c2ccc(/C=N/Nc3cc(N4CCOCC4)nc(N4CCOCC4)n3)o2)cc1 | - | - | - | 108 | - | - | +
CCOP(=O)(OCC)c1nc(/C=C/c2ccccc2)oc1NCc1ccccc1 | - | - | - | - | - | - | -
CCn1c2cc(C)oc2c2cnn(CC(=O)NCc3ccco3)c(=O)c21 | . | . | . | - | . | . | .
CSc1nc2nccc(-c3ccc(-c4ccccc4)cc3)n2n1 | - | - | - | 70 | - | - | -
COc1ccc(N2CC(O)=C(c3nc(-c4ccccc4)cs3)C2=N)cc1 | . | - | - | - | - | . | .
CCOC(=O)C1CCN(c2c(-c3ccccc3)c3cc(Cl)ccc3[nH]c2=O)CC1 | - | - | - | 79.5 | - | - | -
CCCn1nc(C(=O)N2CCc3ccccc3C2)c2ccccc2c1=O | - | - | - | - | - | - | .
Cc1cccc(OCCCC(=O)N2CCCc3ccccc32)c1C | - | - | - | 81.8 | - | - | +
CCn1c(SCC(=O)Nc2cccc(C)c2C)nnc1-c1ccncc1 | . | . | . | - | - | . | .
COCCCNC(=O)c1c(C)c(-c2ccccc2)nc2c(C)cc(C)cc12 | . | . | . | - | - | . | .
O=C(O)c1nn(CC(=O)N(C2CCCCC2)C2CCCCC2)c(=O)c2ccccc12 | - | - | - | 83 | - | - | +
Cc1ccc(C)n1-n1cnc2scc(-c3cccs3)c2c1=O | - | - | - | 65 | - | - | +
O=c1oc2ccc(Cl)cc2cc1-c1nnc(-c2ccc(Cl)cc2)o1 | . | . | . | - | - | . | .
CCCOc1ccc(-c2nnn(CC(=O)N3CCCC(C)C3)n2)cc1 (stereo not given) | . | - | - | - | - | . | .
CC(=O)c1ccccc1OCC(O)Cn1c(C(C)C)nc2ccccc21 (stereo not given) | . | . | . | - | - | . | .
COCC(=O)N(C)c1nnc(-c2cnccn2)s1 | - | - | - | - | - | - | .
Cc1sc2nc(C3CC3)n(C3CCN(CC(N)=O)CC3)c(=O)c2c1C | . | . | . | - | - | . | .
SMILES | Efa HMGR inh | bCat nuc transl | Tb hexokinase | EP2 modulator | PGE2 EP2 inh | MT stabilize HCS | EP2 confirm
COc1cccc(C2CC(c3ccc(Br)cc3)=NN2C(=O)c2ccncc2)c1OC (stereo not given) | - | - | - | - | - | - | .
Cc1nnc(SCC(=O)c2ccc(Br)cc2)s1 | - | - | - | - | - | - | .
Cc1ccc(OCC(=O)Nc2ccccc2N2CCOCC2)cc1C | . | . | . | - | - | . | .
Fc1ccc(Sc2nc(-c3ccccc3)nnc2C(F)(F)F)cc1 | - | - | - | 65.2 | - | - | -
COc1ccc(-c2nn3c(-c4ccccc4)nnc3s2)cc1 | - | - | - | 80.9 | - | - | +
CCOC(=O)c1c(NC(=O)CSc2ncnc3[nH]ncc23)sc2c1CCC(C)C2 (stereo not given) | - | - | - | 66 | - | - | -
COc1ccc(N=N/C(=C\O)C(=O)c2ccco2)cc1 | - | - | - | - | - | - | .
CCN(CC)C(=O)Cn1cc(C(=O)C(=O)NCc2ccco2)c2ccccc21 | - | - | - | 67.3 | - | - | -
CCOP(=O)(OCC)c1nc(-c2ccc(C)cc2)oc1NCc1ccccc1 | - | - | - | 81 | - | - | +
Cc1ccc2c(c1)-c1cc(C)nn1C(c1ccc(F)cc1)N2 (stereo not given) | . | . | . | - | - | . | .
C[C@H]1CC[C@@H](C(C)(C)O)CC2=C1CC[C@@H]2C | . | . | . | - | - | . | -
Cc1ccc(-n2c(=S)[nH]c3c(oc4ccccc43)c2=O)cc1C | - | - | - | 74.0 | - | - | -

From PubChem BioAssay
